For assay [1], the target named is T1, Alpha-1D adrenergic receptor (Rattus norvegicus) (UniProt P23944).
T1 sequence (whole entry): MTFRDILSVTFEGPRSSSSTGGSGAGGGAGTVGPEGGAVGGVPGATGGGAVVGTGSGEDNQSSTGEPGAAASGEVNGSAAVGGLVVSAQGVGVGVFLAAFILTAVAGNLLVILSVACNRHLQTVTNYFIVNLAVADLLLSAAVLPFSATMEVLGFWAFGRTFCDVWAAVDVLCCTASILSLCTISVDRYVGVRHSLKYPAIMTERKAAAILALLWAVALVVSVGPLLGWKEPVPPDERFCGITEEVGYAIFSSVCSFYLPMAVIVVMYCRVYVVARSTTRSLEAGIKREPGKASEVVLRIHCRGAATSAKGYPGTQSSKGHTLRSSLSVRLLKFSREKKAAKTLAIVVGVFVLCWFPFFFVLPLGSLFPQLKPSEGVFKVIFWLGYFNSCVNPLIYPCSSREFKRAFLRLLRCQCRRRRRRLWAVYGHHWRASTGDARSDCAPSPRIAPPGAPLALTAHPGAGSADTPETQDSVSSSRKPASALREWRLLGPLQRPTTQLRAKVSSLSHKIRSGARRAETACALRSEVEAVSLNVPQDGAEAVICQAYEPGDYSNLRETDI
The assay is described as follows: Inhibition of (-)-noradrenaline-induced contraction of rat thoracic aorta (Alpha-1D adrenergic receptor). It counts as functional, tissue-based. In short, it runs like this:
(§1)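 Endothelium-denuded rat thoracic aorta strips (denudation confirmed by no 100 µM acetylcholine relaxation after 1 µM noradrenaline) in Tyrode, 1 g tension, ≥2 h equilibration. Cumulative (-)-noradrenaline curves at 1 h intervals; third as control, antagonist 30 min before fourth.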

The target in assay [2] is T2, Alpha-1A adrenergic receptor (Rattus norvegicus) (UniProt P43140).
T2 sequence (whole entry): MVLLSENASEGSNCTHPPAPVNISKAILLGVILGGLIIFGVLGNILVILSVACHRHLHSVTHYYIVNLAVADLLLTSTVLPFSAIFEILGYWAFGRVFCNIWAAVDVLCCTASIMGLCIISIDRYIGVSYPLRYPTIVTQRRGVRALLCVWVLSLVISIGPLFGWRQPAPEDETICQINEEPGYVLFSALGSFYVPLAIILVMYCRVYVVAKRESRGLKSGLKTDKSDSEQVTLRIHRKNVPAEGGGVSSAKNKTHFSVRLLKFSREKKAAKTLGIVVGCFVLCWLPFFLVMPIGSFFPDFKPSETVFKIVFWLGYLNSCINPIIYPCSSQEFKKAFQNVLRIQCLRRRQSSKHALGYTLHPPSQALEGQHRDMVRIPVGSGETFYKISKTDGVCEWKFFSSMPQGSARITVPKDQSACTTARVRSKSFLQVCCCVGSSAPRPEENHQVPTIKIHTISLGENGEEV
The experiment in a line: Inhibition of (-)-noradrenaline-induced contraction of rat prostatic vas deferens (alpha1A receptor). It counts as functional. A digest of the protocol: (§2)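 Rat prostatic vas deferens portion equilibrated 60 min, washed every 15 min, primed twice with 10 µM noradrenaline, re-equilibrated 60 min; control noradrenaline concentration-response curve, then antagonist 30 min before repeat curve.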

Assay [3] deals with Alpha adrenergic receptor 1A and 1B (Rattus norvegicus) (UniProt P15823+P43140). The experiment in a line: Selectivity given as ratio of pKb value against alpha1A receptor to pKb value against alpha-1B receptor in rat. It counts as functional.
A short description of assay [4]: Selectivity over human alpha-1d/alpha-1b receptor.
The target in assay [5] is T3, Alpha-1D adrenergic receptor (Rattus norvegicus, UniProt P23944).
T3 sequence (P23944 whole entry): T1 sequence (whole entry)
The experiment in a line: Antagonistic activity against (-)-noradrenaline-induced contraction of rat thoracic aorta (Alpha-1D adrenergic receptor). The assay is classed as functional, tissue-based. To be noted: read-out: pA2 (converted). A digest of the protocol: as §1

Assay [6] addresses T4, Alpha-1B adrenergic receptor (Rattus norvegicus, UniProt P15823).
T4 sequence (P15823 whole entry): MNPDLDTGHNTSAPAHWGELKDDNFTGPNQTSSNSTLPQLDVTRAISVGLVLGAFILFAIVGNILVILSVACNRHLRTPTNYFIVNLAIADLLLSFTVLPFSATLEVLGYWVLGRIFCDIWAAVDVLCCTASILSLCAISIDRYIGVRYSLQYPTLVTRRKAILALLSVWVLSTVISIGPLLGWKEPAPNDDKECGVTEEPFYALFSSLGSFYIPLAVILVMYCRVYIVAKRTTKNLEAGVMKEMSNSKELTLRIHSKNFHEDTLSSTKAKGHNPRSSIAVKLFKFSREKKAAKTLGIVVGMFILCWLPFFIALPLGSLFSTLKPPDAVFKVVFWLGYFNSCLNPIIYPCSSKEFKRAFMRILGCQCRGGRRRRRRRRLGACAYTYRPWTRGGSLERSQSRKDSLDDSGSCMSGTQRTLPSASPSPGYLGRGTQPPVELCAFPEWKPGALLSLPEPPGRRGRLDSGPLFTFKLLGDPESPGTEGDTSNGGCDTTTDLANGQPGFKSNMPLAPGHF
The assay is described as follows: Antagonistic activity against (-)-phenylephrine-induced contraction of rat spleen (Alpha-1B adrenergic receptor ). To be noted: read-out: pA2 (converted). The assay is classed as functional, tissue-based. A digest of the protocol:
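Rat spleen strips in buffer containing 4 µM propranolol to block β-adrenoceptors, 1 g resting tension, 2 h equilibration. Isometric cumulative phenylephrine curves at 30 min intervals; first discarded, second control.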

The target of assay [7] is T5, Alpha-1A adrenergic receptor (Rattus norvegicus, UniProt P43140).
T5 sequence (P43140 whole entry): T2 sequence (whole entry)
The experiment in a line: Antagonistic activity against (-)-noradrenaline-induced contraction of rat prostatic vas deferens (alpha1A receptor). It counts as functional, tissue-based. To be noted: read-out: pA2 (converted). A digest of the protocol: as §2

These results are taken from ChEMBL document CHEMBL1136765, “1,3-dioxolane-based ligands as a novel class of alpha1-adrenoceptor antagonists” (J Med Chem, 2003).

With `CN(CCOc1ccccc1)CC1COC(c2ccccc2)(c2ccccc2)O1.O=C(O)C(=O)O` (configuration not stated), the negative-log Kb (pKb) turned out to be 6.06 in assay [1] and 5.06 in assay [2]. Also, the Selectivity in assay [3] was 0.6; in assay [4], less than 0.3.

Regarding `COc1ccccc1OCCNCC1COC(c2ccccc2)(c2ccccc2)O1.O=C(O)C(=O)O` (configuration not stated), the Kb in assay [5] is 2.24 nM; in assay [6], 43.7 nM; in assay [7] it was 29.5 nM. In addition, the Selectivity in assay [3] was 1; in assay [4], 7.

As for `O=C(O)C(=O)O.c1ccc(OCCNCC2COC(c3ccccc3)(c3ccccc3)O2)cc1` (configuration not stated), the Kb in assay [5] was 4.27 nM. In assay [2], this compound had a pKb of 6.16. The Selectivity in assay [3] was 2; in assay [4], 6.

On to `C[N+](C)(CCOc1ccccc1)CC1COC(c2ccccc2)(c2ccccc2)O1.O=C([O-])C(=O)O` (configuration not stated), for which the figures for the pKb in assay [1] and in assay [2] were 6.19 and less than 5, respectively. Besides, the Selectivity in assay [3] was less than 0.3; in assay [4], less than 0.02.

As a reminder, the pKb is the Kb on a negative log10 scale, so that one unit is a factor of ten. Low readings indicate a large Kb, high ones a small Kb.
